From ChEMBL document CHEMBL4396972, “Glycyrrhizic acid derivatives as Dengue virus inhibitors” (Bioorg Med Chem Lett, 2019) come the findings set out here.

Calls of active or inactive are those of the source. No cut-off for these calls is given here.

Data set [1] concerns dengue virus type 2. Put plainly: Antiviral activity against DENV2 16681 infected in African green monkey Vero E6 cells assessed as reduction in virus induced cytopathic effect at 10 uM measured after 96 hrs by reverse phase contrast microscopy. The settings on record: Vero C1008. The data set is classed as functional, organism-based. Summed up: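 Vero E6 cells in supporting DMEM infected with DENV2 strain 16681 (MOI 0.01), then treated immediately with compound at 10 μM. After 96 h incubation, cytopathic effect photographed by reverse phase-contrast microscopy and scored semi-quantitatively (−, +, ++, +++) against infected controls.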
(Damage to the host cells serves as the signal in cytopathic effect assays.)

Another data set deals with Vero C1008. Put plainly: Cytotoxicity against African green monkey Vero E6 cells assessed as reduction in survival rate measured after 48 hrs by MTT assay. The note with it: chlorocebus sabaeus, vero c1008, 48 h. The data set is classed as cell-based. Summed up:
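MTT viability test on Vero E6 cells in DMEM over a range of compound concentrations. CC50 calculated from survival of treated cells relative to mock cells.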

Data set [2] is described as follows: Therapeutic index, ratio of CC50 for African green monkey Vero E6 cells to IC50 for DENV2 16681 infected in African green monkey Vero E6 cells. The settings on record: read-out: Ratio CC50/IC50. Format: toxicity, Vero C1008. The method in brief: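 TI = CC50/IC50. CC50 comes from the Vero E6 MTT survival test. IC50 comes from the NS4B-positive cell fraction by immunofluorescence in DENV2 16681-infected Vero E6 cells (MOI 0.01, 96 h, 0–10 μM).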

In data set [3] the test system is dengue virus type 2. Description: Antiviral activity against DENV2 16681 infected in human A549 cells assessed as inhibitory rate of NS4B positive cells at 0.1 to 10 uM measured after 120 hrs post infection by DAPI staining based immunofluorescence method. Format: functional, organism-based.
Data set [4] deals with dengue virus type 2. Put plainly: Antiviral activity against DENV2 16681 infected in African green monkey Vero E6 cells assessed as inhibitory rate of NS4B positive cells measured after 96 hrs incubation by DAPI staining based immunofluorescence method. Format: functional, organism-based. The settings on record: for IC50: Dengue virus, 16681, Vero C1008, 96 h; for inhibition: Vero C1008. Summed up:
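Vero E6 cells in DMEM, infected with DENV2 strain 16681 at MOI 0.01 and treated with compound (0, 0.1, 1, 10 μM; single 10 μM for screening). After 96 h, immunofluorescence with anti-NS4B antibody and DAPI nuclear counterstain. Infectivity = NS4B-positive cells / DAPI-stained cells. Inhibitory rate = (1 − NS4B-positive % treated / NS4B-positive % mock-treated infected) × 100. IC50 derived from NS4B-positive percentages across concentrations.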

Data set [5] has as its system dengue virus type 2. Description: Antiviral activity against DENV2 16681 infected in African green monkey Vero E6 cells assessed as inhibitory rate of NS4B positive cells at 10 uM measured after 96 hrs incubation by DAPI staining based immunofluorescence method. The data set is classed as functional. The note with it: Dengue virus, 16681, Vero C1008, 96 h. Summed up:
(§1)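 Vero E6 cells in DMEM infected with DENV2 strain 16681 at MOI 0.01, treated at once with compound (0, 0.1, 1, 10 μM), 96 h. Immunofluorescence with anti-NS4B antibody and DAPI counterstain. Infectivity taken as NS4B-positive cells over DAPI-stained total cells. Inhibitory rate = (1 − NS4B-positive % treated infected / NS4B-positive % mock-treated infected) × 100.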

The test system of data set [6] is dengue virus type 2. Put plainly: Antiviral activity against DENV2 16681 infected in African green monkey Vero E6 cells assessed as reduction in virus induced cytopathic effect measured after 96 hrs by reverse phase contrast microscopy. Format: functional, organism-based. The settings on record: Vero C1008. Summed up:
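Vero E6 cells in DMEM infected with DENV2 16681 at MOI 0.01, compound added immediately (screen at 10 μM, then 0, 0.1, 1, 10 μM). Photographed 96 h post infection by phase-contrast microscopy. CPE reduction scored qualitatively (−, +, ++, +++).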

Data set [7] has as its system dengue virus type 2. Description: Antiviral activity against DENV2 16681 infected in human A549 cells assessed as reduction in virus induced cytopathic effect at 0.1 to 10 uM measured after 120 hrs post infection by light microscopy. The data set is classed as functional, organism-based.
Data set [8] relates to dengue virus type 2. Put plainly: Antiviral activity against DENV2 16681 infected in African green monkey Vero E6 cells assessed as inhibitory rate of NS4B positive cells at 1 uM measured after 96 hrs incubation by DAPI staining based immunofluorescence method. Format: functional. The settings on record: Dengue virus, 16681, Vero C1008, 96 h. The method in brief:
as §1

As usually defined, the inhibition is the change of the read-out against control, counted positive when it falls. The term CC50 denotes the concentration at which the toxic effect on the cells reaches its halfway point. By IC50 is commonly meant the midpoint of a concentration-inhibition curve. Turning to `CC[C@H](C)[C@H](NC(=O)[C@H]1O[C@@H](O[C@H]2[C@@H](O[C@H]3CC[C@]4(C)[C@H]5C(=O)C=C6[C@@H]7C[C@@](C)(C(=O)N[C@H](C(=O)O)[C@@H](C)CC)CC[C@]7(C)CC[C@@]6(C)[C@]5(C)CC[C@H]4C3(C)C)O[C@H](C(=O)N[C@H](C(=O)O)[C@@H](C)CC)[C@@H](O)[C@@H]2O)[C@H](O)[C@@H](O)[C@@H]1O)C(=O)O`, the inhibition result in the data set with dengue virus type 2 [1], in the data set on dengue virus type 2 [3] and with dengue virus type 2 [7] was “Active” in each case. For the same molecule, in the data set with Vero C1008, the CC50 was above 100 µM. Also, the selectivity ratio in data set [2] was above 76.3. Further, in the data set on dengue virus type 2 [4], the IC50 came to 1.3 µM. The inhibition entry with dengue virus type 2 [4] and in the data set on dengue virus type 2 [6] was “Dose-dependent effect” each time. Also, the inhibition at 10 µM in the data set with dengue virus type 2 [5] stood at 95.7%. Also, the inhibition at 1 µM with dengue virus type 2 [8] is 20.2%.
With `CC1(C)[C@@H](O[C@H]2O[C@H](C(=O)O)[C@@H](O)[C@H](O)[C@H]2O[C@@H]2O[C@H](C(=O)O)[C@@H](O)[C@H](O)[C@H]2O)CC[C@]2(C)[C@H]3C(=O)C=C4[C@@H]5C[C@@](C)(C(=O)O)CC[C@]5(C)CC[C@@]4(C)[C@]3(C)CC[C@@H]12` [GLYCYRRHIZIN], the inhibition entry with dengue virus type 2 [1] was “Active”. Also, in the data set on Vero C1008, the CC50 was above 100 µM. Also, the selectivity ratio in data set [2] was above 12.3. Moreover, the half-maximal inhibitory concentration (IC50) in the data set on dengue virus type 2 [4] came out at 8.1 µM. For the same molecule, the inhibition result in the data set on dengue virus type 2 [4] and with dengue virus type 2 [6] was “Dose-dependent effect” each time. Besides, the inhibition at 10 µM in the data set with dengue virus type 2 [5] was 70.5%.
As to `COC(=O)[C@H](CCSC)NC(=O)[C@H]1O[C@@H](O[C@H]2[C@@H](O[C@H]3CC[C@]4(C)[C@H]5C(=O)C=C6[C@@H]7C[C@@](C)(C(=O)N[C@@H](CCSC)C(=O)OC)CC[C@]7(C)CC[C@@]6(C)[C@]5(C)CC[C@H]4C3(C)C)O[C@H](C(=O)N[C@@H](CCSC)C(=O)OC)[C@@H](O)[C@@H]2O)[C@H](O)[C@@H](O)[C@@H]1O`, the inhibition entry in the data set on dengue virus type 2 [1] was “Active”. Further, the CC50 in the data set with Vero C1008 was above 100 µM. Further, the selectivity ratio in [2] was above 22.2. Besides, in the data set with dengue virus type 2 [4], the IC50 was determined as 4.5 µM and the inhibition entry is “Dose-dependent effect”. The inhibition at 10 µM in the data set on dengue virus type 2 [5] came to 66.3%. Moreover, the inhibition result in the data set with dengue virus type 2 [6] is “Dose-dependent effect”.
